Screening results as filed in PubChem.
Shown are actives, neighbours in structure and some others; about 1.9% of the full set was active somewhere.
b-catenin transl – modulators of beta-catenin nuclear translocation, primary screen, imaging, HeLa cells, immunofluorescence, high-content; nuclear translocation activity, % at 5 µM; hit rate 0.3% among 190,000; AID 1665, 2009;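 active = nuclear translocation activity above 50% at 5 µM, with a well cell count of 50 or more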;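 also: per-cell ratio of nuclear to cytoplasmic median beta-catenin stain intensity; plate controls were DMSO negative control for no effect and GSK-3 inhibitor IX positive control for full effect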
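Test system: HeLa cells, endogenous beta-catenin; Compound: single 5 µM dose plus 0.02–20 µM confirmation series; Times: compound exposure 24 h at 37°C; Signal: fluorescence imaging of beta-catenin antibody stain plus DAPI; Read-out: % activation, nuclear-to-cytoplasmic median beta-catenin signal ratio per cell.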
Ins promoter up – insulin promoter activators in MIN6 cells, imaging, high-content screening, mouse beta cells; hit rate 0.3% among 190,000; MIN6 insulin promoter-GFP reporter; active compounds read high; z-score at 5 µM;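 active = z-score above 3 at 5 µM with at least 500 cells counted in the well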
MT stabilizer – microtubule stabilizers in HeLa cells, primary screen, imaging, high-content imaging; % tubulin-high responders, % at 10 µM; hit rate 0.83% among 200,000; HeLa tubulin immunostaining HCS, 24 h; share of cells brighter than vehicle mean+2SD;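 active = plate Z-score above 3 for both tubulin-high and condensed-nucleus cell shares, with cell loss under 80%, at 10 µM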;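 also: anti alpha tubulin signal scored within the nucleus-defined area of each cell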
Autophagy HCS – autophagy modulators in MEF cells, primary screen, imaging, high-content, MEF GFP-LC3; MEF GFP-LC3 puncta imaging; test concentration mostly 10 µM; hit rate 0.98% among 190,000; calls only at 10 µM (by protocol); AID 463193, 2010;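 active = percentage of spot-positive cells more than 3 SD above its plate mean, without a fluorescence outlier flag or 80% toxicity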;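 also: spot-positive cell cutoff set from DMSO-treated cells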
Starred values were filed as active, the others as inactive; i = inactive; u = inconclusive; x = no result given; + = active, no number.

SMILES	b-catenin transl	Ins promoter up	MT stabilizer	Autophagy HCS
CCC(C)NC(=O)c1ccc(-n2c(=S)[nH]c3ccccc3c2=O)cc1 (stereo not drawn)	0	-0.62	3	i
COc1ccc(C2=CC(=O)OC(C)(c3ccccc3)O2)cc1 (stereo not drawn)	51*	0.3	9.8*	i
Cc1nc(SCc2c(F)cccc2Cl)n[nH]1	x	0.29	3	i
CCn1c(SCC(=O)N/N=C/c2c[nH]c3ccccc23)nnc1-c1ccc(Cl)cc1	35	0.25	12*	i
Cc1cc(C)c(NC(=O)CSc2ccc(-c3cccnc3)nn2)c(C)c1	-1	0.09	3	i
Cc1ccc(Nc2c(-c3ccc(N4CCOCC4)cc3)nc3ncccn23)cc1	3	0.75	3	+
CCOc1cc(C)c(C(C)C)cc1S(=O)(=O)n1cnc(C)c1	0	-0.08	18*	i
CC(C)c1cc(Br)ccc1OCCN1C(=O)NC(C)(C)C1=O	4	-0.31	2	i
CC(C)Oc1ccc(C(=O)Nc2ccc(C(F)(F)F)n(C)c2=O)cc1	3	0.05	1	i
COc1ccc(-c2[nH]ncc2CN(C)CC2CCCCO2)cc1F (stereo not drawn)	1	0.03	x	+
CC(C)CN=C(NS(=O)(=O)c1ccccc1)C(Cl)(Cl)Cl	52*	u	6	i
CN1CCN(c2ccc([N+](=O)[O-])cc2C(=O)c2ccccc2)CC1	5	-0.7	16	i
Cc1cccc(NC(=S)N(Cc2ccc(Br)cc2)Cc2ccc(C(=O)O)cc2)c1	0	-0.06	4	i
CCN(CC)S(=O)(=O)c1ccc(C(=O)/C=C/c2ccc(-c3ccc([N+](=O)[O-])cc3)o2)cc1	1	1.2	x	x
Cn1cnc([N+](=O)[O-])c1SCC(=O)NN	0	-0.22	x	x
Cc1ccccc1SCCNC(=O)CCc1ccccc1	1	-0.09	8	i
CCC1=Nc2cc(C(=O)NCCCOC(C)C)ccc2Sc2ccccc21	x	1.4	5	+
Cc1cc(N2CCN(C)CC2)ccc1NC(=O)c1c2c(nc3ccccc13)CCN(Cc1ccccc1)C2	-3	-5.2	3	u
Cc1nn(-c2ccccc2)c(C)c1NC(=O)c1cccs1	x	0.36	41*	i
CN1CC=C2C(C#N)=C(N)C(C#N)(C#N)[C@H](c3ccoc3)[C@H]2C1	x	x	2	+
O=C(Cc1ccccc1)N/N=C/c1ccc(-c2ccc([N+](=O)[O-])cc2)o1	2	0.8	2	+
COc1ccc2nc(SCC(=O)Nc3ccc(S(=O)(=O)N4CCCC4)cc3)c(C#N)cc2c1	-2	3.5*	3	i
Cc1ccc(NC(=O)/C(=C\c2ccc3c(c2)OCO3)NC(=O)c2ccco2)cc1	-3	0.28	3	i
CCc1nc(Sc2nnnn2-c2ccccc2)c2c3c(sc2n1)CCCC3	-2	0.33	5	i
O=C1NC(c2ccncc2)Nc2ccccc21 (stereo not drawn)	-1	-0.11	2	i
SMILES	b-catenin transl	Ins promoter up	MT stabilizer	Autophagy HCS
COc1ccccc1NC(=O)/C=C1\SCC(=O)N1C	-2	4.7*	2	i
CCOC(=O)CC1C(=O)NCCN1C(=O)NC1CCCCC1 (stereo not drawn)	-3	x	3	i
COc1ccc(OC)c(-c2cc(C(=O)NCc3ccc(Cl)cc3)no2)c1	-2	-0.22	1	i
COc1ccc(-n2c(=O)c(NC(=O)c3ccccc3)c3n(c2=S)CCCCC3)cc1	0	-1.1	1	+
Cn1ccs/c1=N\C(=O)Nc1ccccc1	0	2.7	5	i
Cc1ccc(N=C2NC(=O)/C(=C/c3cccn3C)S2)c(C)c1	1	-1.2	x	x
COc1ccc(-c2nc(C(N)=O)c3[nH]c(=O)n(-c4cccc(Cl)c4)c3n2)cc1OC	x	-0.45	1	i
COC(=O)c1[nH]c2cccc(Cl)c2c1NC(=O)CN(C)C1CCCCC1	0	3.5*	2	i
Cc1cc(NC(=S)NC(=O)c2ccccc2)ccc1-c1cc2ccccc2oc1=O	0	0.21	15*	i
C=C(C)CNC(=O)CCc1nnc(Cc2cccc(C(F)(F)F)c2)o1	0	x	2	i
CC(=O)N1CCc2ccc(NC(=O)c3c(-c4c(Cl)cccc4Cl)noc3C)cc21	-2	0.13	x	x
NC(=O)C(=O)N/N=C/c1c(F)c(F)c(F)c(F)c1F	-1	0.75	2	i
Cc1ccc(N2C(=O)c3ccccc3C2=O)cc1C	0	0.18	3	i
COc1ccc(/C=N/NC(=O)c2cccnc2)cc1CN1CCc2ccccc2C1	0	-0.3	x	x
CCOc1cccc2cc(-c3csc(NC(=O)CCC(=O)NCCCN4CCC(C)CC4)n3)c(=O)oc12	-2	x	5	i
COc1ccc(NC(=O)c2cc(S(=O)(=O)N3CCCC3)oc2C)cc1	-1	0.49	x	x
c1cncc(-c2nc(NCCCN3CCOCC3)c3c4c(sc3n2)CCC4)c1	0	-1	4	+
CSc1nc2ccccc2cc1/C=C(\C#N)c1cccc(Cl)c1	0	-0.13	34*	+
O=C(N/N=C/c1cccc(C(F)(F)F)c1)c1cc2c(s1)-c1ccccc1CC2	2	-0.37	14	i
O=C(Cc1ccc(-c2ccccc2)cc1)NCc1cccnc1	45	0.59	13*	i
Cc1ccc(N/C=C/C(=O)c2sc(-c3ccccc3)nc2C)cc1	1	-0.14	51*	i
NC(=O)COC(=O)c1ccc(-c2ccccc2)cc1	-8	0.43	6	i
CCOc1c(OC)cccc1C1CC(=O)Nc2cc(OC)c(OC)cc21 (stereo not drawn)	0	-0.72	9	x
COc1cccc(N2CCN(C(=O)c3[nH]c(C)c(C(C)=O)c3C)CC2)c1	60*	-0.09	29	i
CCN(CC)c1ccc(/C=C(/C#N)c2nc3ccc(C)cc3[nH]2)c(OC(C)C)c1	0	x	2	+
SMILES	b-catenin transl	Ins promoter up	MT stabilizer	Autophagy HCS
COc1ccc(C(O)c2nccc3cc(OC)c(OC)cc23)cc1OC (stereo not drawn)	1	-2.1	2	i
COc1ccc(C2=CC(c3ccc(OC)c(OC)c3)n3nnnc3N2)c(OC)c1 (stereo not drawn)	1	-3	3	i
COc1cc(NC(=O)COc2ccc(Cl)cc2)ccc1-c1cc2ccccc2oc1=O	-1	0.06	24*	i
CCOC(=O)N1CCN(C(=O)NC2CCCCC2)CC1	-1	3.7*	3	i
CC(=O)c1cccc(NC(=O)COC(=O)COc2c(Cl)cc(Cl)c3ccc(C)nc23)c1	-1	0.82	6	i
Cc1ccc2c(c1C)OC(=O)CC2(C)C	0	0.09	3	i
